# High-throughput results as filed in PubChem BioAssay.
# Compounds with a hit are over-represented: about 2.8% of the library has one in this group of screens.
# ASAP1 inh – ASAP1 ArfGAP inhibition; actives 0.19% (n = 360,000); ASAP1-stimulated ARF1 GTP hydrolysis, GDP FP detection; inhibition, % at 16.5 µM; in the data active means inhibition above about 25%;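 further: 0% = vehicle with enzyme and substrate and 100% = no enzyme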
# pPAFAH inh – pPAFAH (human) enzyme inhibition; Q13093; recombinant pPAFAH, FP-rhodamine probe fluorescence polarization; inhibition, % at 3.39 µM; actives 1.5% (n = 330,000); AID 463082;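 active means inhibition above the mean inhibition across the screen plus 3 SD, cut at about 25% in these data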;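 further: inhibitors block binding of the rhodamine activity-based probe so polarization drops; 0% = enzyme with DMSO and 100% = wells lacking pPAFAH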
# PAFAH1B2 inh – blocks human PAF acetylhydrolase 1b catalytic subunit 2. AID 492953. recombinant PAFAH1B2, FP-rhodamine activity probe, fluorescence polarization. inhibition, % at 3.39 µM. actives 1.2% (n = 340,000);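 active means inhibition above the mean of all tested compounds plus 3 SD, cut at about 24% in these data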;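 further: 0% = enzyme with DMSO and 100% = wells lacking PAFAH1B2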
# Target sequence (P68402 whole entry, looked up): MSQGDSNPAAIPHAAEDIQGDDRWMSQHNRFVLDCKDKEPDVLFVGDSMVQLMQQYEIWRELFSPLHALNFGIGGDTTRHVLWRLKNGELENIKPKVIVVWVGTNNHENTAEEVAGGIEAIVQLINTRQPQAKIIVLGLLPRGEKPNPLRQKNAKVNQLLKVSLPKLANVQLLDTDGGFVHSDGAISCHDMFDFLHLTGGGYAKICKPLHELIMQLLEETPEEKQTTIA
# ARFGAP1 inhibitor – inhibits rat ARF GTPase activating protein 1; Q62848; Arfgap1-stimulated ARF1 GTP hydrolysis, GDP FP detection; inhibition, % at 16.5 µM; actives 0.26% (n = 360,000);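 active means inhibition above a per-plate limit, mean inhibition of low control wells plus 3 SD, cut at about 25% in these data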;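 further: 0% = DMSO wells with enzyme and 100% = wells lacking Arfgap1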
# Target sequence (Q62848 1-136 limits assumed): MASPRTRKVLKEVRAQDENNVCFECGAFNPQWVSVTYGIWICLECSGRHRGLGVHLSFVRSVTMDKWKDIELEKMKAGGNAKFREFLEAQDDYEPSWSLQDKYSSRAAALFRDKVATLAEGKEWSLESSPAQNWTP
#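 Material: rat Arfgap1 GAP domain (His6, aa 1-136), purified enzyme. Also added: human ARF1(Δ1-17)-GTP substrate. Compound dosing: 16.5 µM single point, 1.26% DMSO. Timing: enzyme reaction 120 min at 25 °C after 20 min preincubation. Signal: GDP detection by fluorescence polarization. Read-out basis: percent inhibition of GAP-stimulated GDP formation, scaled between DMSO and no-Arfgap1 medians.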
# PAFAH2 FP inh – PAFAH2 (human) inhibition | Q99487 | recombinant PAFAH2, FP-rhodamine activity probe, fluorescence polarization | inhibition, % at 3.39 µM | actives 0.99% (n = 340,000) | AID 492956;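 active means inhibition above the mean over all tested compounds plus 3 SD, cut at about 30% in these data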;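 further: inhibitors block probe labeling of enzyme so polarization drops; 0% = enzyme with DMSO and 100% = wells lacking PAFAH2 protein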
# PAFAH1B3 inh – inhibitors of human PAFAH1B3; Q15102; actives 0.28% (n = 340,000); AID 492972; recombinant PAFAH1B3, FP-rhodamine probe, fluorescence polarization; inhibition, % at 3.39 µM;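 active means inhibition above the screen-wide average of all tested compounds plus 3 SD, cut at about 25% in these data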;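 further: 0% = enzyme with DMSO only and 100% = wells lacking PAFAH1B3 protein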
# * marks the source's active call; other numbers are inactive results; . = no result given.
SMILES,ASAP1 inh,pPAFAH inh,PAFAH1B2 inh,ARFGAP1 inhibitor,PAFAH2 FP inh,PAFAH1B3 inh
Cn1cc(C(=O)OCC(=O)NC2CCCCC2)c2ccccc21,8,33*,5,-2,72*,3
Cc1ccccc1N1C(=O)/C(=C/c2ccco2)C(=O)NC1=S,.,91*,.,.,.,.
COc1ccccc1N,0,.,.,10,.,.
O=C(N/N=C/c1c(O)n(Cc2ccc(F)cc2)c(=S)[nH]c1=O)c1ccncc1,13,16,42*,-5,-7,-9
O=C1NC(=O)N(Cc2ccco2)C(=O)/C1=C/c1cccn1CCOc1ccccc1Cl,-6,26*,15,-24,28,6
C=CCn1c(O)c(/C(C)=N/N2CCN(C)CC2)c(=O)[nH]c1=O,-9,2,2,-17,-5,5
O=C(COC(=O)Cc1ccccc1)NNC(=O)c1ccc([N+](=O)[O-])cc1,-13,28*,1,7,3,0
CCc1cc2c(s1)NC(=O)CN=C2c1cccs1,-5,33*,-1,-4,2,5
NS(=O)(=O)c1ccc(-c2ccc(C=C3C(=O)NC(=O)NC3=O)o2)cc1,-5,0,-1,6,3,9
Cc1c(C(=O)O)cc(-c2ccccc2)n1Cc1ccccc1,-4,4,28*,9,1,5
C=CCN1C(=O)NC(=O)C(Cc2ccc(OC)c(OC)c2)C1=O (stereo not given),-8,8,2,4,4,7
COc1ccccc1-n1c(O)c(/C=N/N2CCCCC2)c(=O)n(-c2ccccc2OC)c1=S,4,-3,5,4,4,6
Cn1cccc1/C=C1/C(=O)NC(=O)N(Cc2ccc(F)cc2)C1=O,8,13,29*,6,12,22
COc1ccc(C(O)c2ccccc2OP(=O)(N(C)C)N(C)C)cc1 (stereo not given),-3,-3,4,-1,8,4
COC(=O)C1=C(c2ccccc2OCc2ccccc2)C[C@@H]2CC[C@H]1N2C(=O)NCCc1ccc(F)cc1,1,6,4,3,0,14
O=C(CCc1ccccc1)N1Cc2cc(N3CCOCC3)ccc2-n2nncc2C1,-4,.,.,-3,.,.
Cn1c(=O)c2c(ncn2CCCl)n(C)c1=O,-9,2,-2,-11,8,12
COc1cccc2c1C(=O)c1c(O)c3c(c(O)c1C2=O)CC(O)(C(C)=NO)CC3OC1CC(N)C(O)C(C)O1 (stereo not given),3,.,45*,-10,42*,30*
CN[C@H]1C[C@H]2O[C@@](C)([C@H]1OC)n1c3ccccc3c3c4c(c5c6ccccc6n2c5c31)C(=O)NC4,.,40*,.,.,.,.
O=C1NC(=S)SC1=Cc1ccc(N(CCCl)CCCl)cc1,10,.,28*,-9,9,6
O=c1[nH]c(=S)n(Cc2ccc(F)cc2)c(O)c1C=NCCCn1ccnc1,6,3,30*,-6,-16,-2
CC(=O)O[C@@H]1/C=C/[C@](C)(O)C[C@@H](C)C/C=C/[C@H]2[C@@H]3O[C@]3(C)[C@@H](C)[C@H]3[C@H](Cc4ccccc4)NC(=O)[C@@]312,.,-3,.,.,.,.
O=c1[nH]c(=S)n(Cc2ccc(F)cc2)c(O)c1/C=N/N1CCCCCC1,-8,0,33*,-12,-3,0
COP(=O)(/C=C(\Cl)c1ccccc1)/C=C(\Cl)c1ccccc1,4,2,3,-9,-1,-2
O=c1cc(C(F)(F)F)c2cc3c4c(c2o1)CCCN4CCC3,-14,26*,15,8,12,18
Cn1c(O)c(C(=Nc2ccccc2)SCc2ccc(Cl)cc2)c(=O)n(C)c1=O,-7,4,26*,2,12,5
O=C(O)CCn1cc(C=C2C(=O)NC(=O)NC2=O)c(-c2ccc(Br)cc2)n1,8,11,33*,11,-4,6
Cc1cc(C)cc(-n2c(O)c(C=Nc3ccc(N4CCOCC4)cc3)c(=O)[nH]c2=S)c1,1,6,1,-4,5,-4
O=c1[nH]c(=S)n(-c2ccccc2F)c(O)c1C=Nc1ccc(N2CCOCC2)cc1,8,29*,8,-6,33*,1
